# Activity calls are given as the source filed them. The rule behind the calls is not given here.
# Tests used:
# M14 = test: Antiproliferative activity against human M14 cells assessed as cell viability after 72 hrs by MTT assay; type: functional, cell-based; settings: M14, 72 h
# Method in brief: (§1)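 Cells grown in RPMI with 10% fetal calf serum and penicillin, seeded in sextuplicate at 3 × 10^3 cells/well. After 24 h, cells were exposed 72 h to 5–200 µM. Viability was measured by MTT and expressed as treated/untreated × 100. IC50 was calculated from three independent experiments, reported as mean ± SD.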
# HaCaT [1] = test: Activation of AMPK/SIRT1 in human HaCaT cells assessed as nitric oxide production at 10 uM incubated for 1 hr in presence of compound C by DAF-2D staining-based fluorescence assay; type: cell-based
# Method in brief: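 HaCaT cells in DMEM with 10% FBS. DHP (10 µM) given for 1 h alone or together with 10 µM AMPK inhibitor compound C or 10 µM SIRT1 inhibitor EX-527. Intracellular NO read by flow cytometry after loading with 5 µM DAF-2D in medium (ex 485/em 538 nm). Expressed as % DAF-positive cells versus DMSO.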
# C2C12 [2] = test: Activation of AMPK/SIRT1 in mouse C2C12 cells assessed as increase in mitochondrial density at 30 uM after 16 hrs by Mitotracker Green staining-based confocal microscopy in presence of compound C; type: cell-based
# Method in brief: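 C2C12 myoblasts plated overnight, then in serum-free HBSS pH 7.4 and treated 16 h at 30 µM, alone or with 5 µM inhibitor (EX-527 or compound C). Mitotracker Green at 200 nM final was added for the last 30 min. Cells were fixed in 4% paraformaldehyde, permeabilized with Triton X-100 and imaged by confocal microscopy with fixed settings. Alternatively, mitochondrial fluorescence was quantified in plates.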
# HT-29 = test: Antiproliferative activity against human HT-29 cells assessed as cell viability after 72 hrs by MTT assay; type: functional, cell-based; settings: HT-29, 72 h; method in brief: as §1
# C2C12 [3] = test: Activation of AMPK/SIRT1 in mouse C2C12 cells assessed as increase in mitochondrial density at 30 uM after 16 hrs by Mitotracker Green staining-based confocal microscopy; type: cell-based
# Method in brief: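 Murine C2C12 myoblasts plated on coverslips and grown overnight at 37 °C, 5% CO2. Then switched to serum-free HBSS, pH 7.4, and treated 16 h at 30 µM, alone or with 5 µM compound C or EX-527. Mitotracker Green (200 nM final) added for the last 30 min. Cells fixed in 4% paraformaldehyde, permeabilized and imaged by confocal microscopy, with settings fixed on untreated cells. Plate fluorescence also quantified.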
# HaCaT [4] = test: Activation of AMPK/SIRT1 in human HaCaT cells assessed as nitric oxide production incubated for 1 hr by DAF-2D staining-based fluorescence assay; type: cell-based
# Method in brief: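 HaCaT keratinocytes grown in DMEM with 10% FBS and antibiotics. Cells treated 1 h (single-point 1 µM; dose-response at 5, 25, 50 µM). 5 µM DAF-2D added to complete medium. Cells then washed in PBS, trypsinized and analysed by flow cytometry for DAF fluorescence (ex 485/em 538 nm). Read-out is % DAF-positive cells relative to DMSO control.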
# LoVo = test: Antiproliferative activity against human LoVo cells assessed as cell viability after 72 hrs by MTT assay; type: functional, cell-based; method in brief: as §1
# [5] = Antiproliferative activity against human SAN cells assessed as cell viability after 72 hrs by MTT assay; type: functional, cell-based; method in brief: as §1
# HCT-116 = test: Antiproliferative activity against human HCT116 cells assessed as cell viability after 72 hrs by MTT assay; type: functional, cell-based; settings: HCT-116, 72 h; method in brief: as §1
# Cavia porcellus = organism: Cavia porcellus; test: Potency index, ratio of potency for test compound to potency for nifedipine for inhibition of calcium channel in guinea pig ileum longitudinal smooth muscle assessed as inhibition of calcium-induced contraction; type: tissue-based
smiles,measurement,setting,value
CCOC(=O)C1=CN(C(=O)c2ccccc2)C=C(C(=O)OCC)C1c1ccccc1,IC50,M14,153 µM
same,Activity,HaCaT [1],inactive
same,Activity,C2C12 [2],inactive
same,IC50,HT-29,80 µM
same,Activity,C2C12 [3],Active
same,Activity,HaCaT [4],Dose-dependent effect
same,IC50,LoVo,22 µM
same,IC50,[5],161 µM
same,IC50,HCT-116,62 µM
same,Ratio,Cavia porcellus,720

# From ChEMBL document CHEMBL4428023, “1,4-Dihydropyridines Active on the SIRT1/AMPK Pathway Ameliorate Skin Repair and Mitochondrial Function and Exhibit Inhibition of Proliferation in Cancer Cells” (J Med Chem, 2016)
